Experimental data of several laboratories.
Converted amounts (≈) assume the structure as drawn.

`N#Cc1ccc(C[C@H](NC(=O)c2cc3cc(F)ccc3[nH]2)C(=O)N2CCc3ccccc32)cc1` gave a kinetic solubility of 1 µM (≈ 0.452 µg/mL) (aqueous buffer; 2 h, pH 7.4, 37 °C).
`Fc1ccccc1Nc1nc(-c2ccncc2)nc2c1CNCC2` has a thermodynamic solubility of 596 µM (PBS; 24 h, pH 7.4).
`N#Cc1ccc(C[C@H](Nc2nnc(-c3ccc(F)cc3)o2)C(=O)N2CCc3ccccc32)cc1` gave a kinetic solubility of 4.8 µM (≈ 2.18 µg/mL) (aqueous buffer; 2 h, pH 7.4, 37 °C).
With `O=C(N1CCCCC1)C12CC(c3ccccc3)(C1)C2` the kinetic solubility was 266 µM (≈ 67.9 µg/mL) (PBS; 2 h, pH 7.4, 25 °C).
With `CN1CCN(c2cccc(-c3ccc4ncnc(Nc5ccc(Cl)c(Cl)c5)c4c3)c2)CC1` the thermodynamic solubility was under 1.7 µM (aqueous buffer; pH 7.4, 25 °C).
The kinetic solubility of `CCN(CC)CCNC(=O)c1cc(S(C)(=O)=O)ccc1OC` is reported as 394 µM (≈ 129 µg/mL) (PBS; 2 h, pH 7.4, 25 °C).
`CCCCCCCCCCCCCCCC(=O)NCCOC(=O)C[C@@H](CN)CC(C)C` has a thermodynamic solubility of 3460 µg/mL (water; 12 h, 37 °C).
For `CNS(=O)(=O)c1ccc(Nc2ncc(C(F)(F)F)c([C@H]3CC[C@@](C)(O)CC3)n2)c(C)c1`, the solubility was 128 µM (FaSSIF; 2 h).
With `CCCCCCCCCCCCCCCC(=O)NCCO` the thermodynamic solubility was under 16 µg/mL (water; 12 h, 37 °C).
For `CN1CCN(c2cccc(-c3ccc4ncnc(Nc5ccc(Cl)c(C(F)(F)F)c5)c4c3)c2)CC1`, the thermodynamic solubility was under 1.4 µM (aqueous buffer; pH 7.4, 25 °C).
`N#Cc1ccc(C[C@H](Nc2nnc(-c3ccc(Br)cc3)o2)C(=O)N2CCc3ccccc32)cc1` has a kinetic solubility of 1.8 µM (≈ 0.926 µg/mL) (aqueous buffer; 2 h, pH 7.4, 37 °C).
With `CO[C@H]1C[C@@H]2CC[C@@H](C)[C@@](O)(O2)C(=O)C(=O)N2CCCC[C@H]2C(=O)O[C@H]([C@H](C)C[C@@H]2CC[C@@H](O)[C@H](OC)C2)CC(=O)[C@H](C)/C=C(\C)[C@@H](O)[C@@H](OC)C(=O)[C@H](C)C[C@H](C)/C=C/C=C/C=C/1C` the thermodynamic solubility was 6 µM (aqueous buffer; 18 h, pH 7.4).
The kinetic solubility of `N#Cc1ccc(C[C@H](NC(=O)Nc2ccc(F)cc2)C(=O)N2CCc3ccccc32)cc1` is reported as 10.5 µM (≈ 4.5 µg/mL) (aqueous buffer; 2 h, pH 7.4, 37 °C).
`Cc1ccccc1CN1C(=O)C2=C(CCN(Cc3ccccc3)C2)N2CCN=C12` has a solubility of 260 µg/mL (shake flask; aqueous buffer; pH 6).
The kinetic solubility of `N#Cc1ccc(C[C@H](Nc2c(Nc3ccc(F)cc3)c(=O)c2=O)C(=O)N2CCc3ccccc32)cc1` is reported as 11.8 µM (≈ 5.67 µg/mL) (aqueous buffer; 2 h, pH 7.4, 37 °C).
For `CC[C@H](C)[C@H](NC(=O)[C@H](C)NC(=O)CNC(=O)[C@H](Cc1ccccc1)NC(=O)[C@H](CC(N)=O)NC(=O)[C@H](CC(N)=O)NC(=O)[C@H](CO)NC(=O)[C@H](CO)NC(=O)[C@H](Cc1c[nH]cn1)NC(=O)[C@@H](NC(=O)[C@H](CC(C)C)NC(=O)[C@H](Cc1ccccc1)NC(=O)[C@H](CC(N)=O)NC(=O)[C@H](C)NC(=O)[C@H](CC(C)C)NC(=O)[C@H](CCCNC(=N)N)NC(=O)[C@H](CCC(N)=O)NC(=O)[C@@H](NC(=O)[C@H](C)NC(=O)[C@@H]1CSSC[C@H](NC(=O)[C@@H](N)CCCCN)C(=O)N[C@@H](CC(N)=O)C(=O)N[C@@H]([C@@H](C)O)C(=O)N[C@@H](C)C(=O)N[C@@H]([C@@H](C)O)C(=O)N1)[C@@H](C)O)C(C)C)C(=O)N[C@@H](CC(C)C)C(=O)N[C@@H](CO)C(=O)N[C@@H](CO)C(=O)N[C@H](C(=O)N[C@@H](CC(N)=O)C(=O)N[C@H](C(=O)NCC(=O)N[C@@H](CO)C(=O)N[C@@H](CC(N)=O)C(=O)N[C@H](C(=O)N[C@@H](Cc1ccc(O)cc1)C(N)=O)[C@@H](C)O)C(C)C)[C@@H](C)O`, the thermodynamic solubility was 37 µg/mL (PBS; 1 h, pH 7.4).
